This note sets out measurements from ChEMBL document CHEMBL6177937, “Design, synthesis, and biological evaluation of novel thiazole derivatives as PI3K/mTOR dual inhibitors” (RSC Med Chem, 2024).

Molecules are shown by their SMILES.

One data set concerns SR. The data set is described as follows: Growth inhibition of human SR cells measured after 48 hrs by SRB assay. It counts as functional. The method, boiled down:
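NCI 60-line SRB screen: cells seeded […], grown 24 h at 37°C, 5% CO2, then exposed 48 h to five concentrations (10-fold or ½-log dilutions from DMSO stock). Adherent cells fixed with cold TCA (final 10%), suspension cells with 80% TCA (final 16%); SRB stained, read at 515 nm. GI50 from time-zero, control and treated absorbances.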
On the technique in general: The SRB assay estimates cell density from bound dye.

Data set [1] can be described thus: Cytotoxicity against human PCS-800-017 cells assessed as reduction in cell viability measured after 24 hrs by MTT assay. It counts as toxicity, cell-based. The gist of the method:
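MTT viability with 24 h incubation in 96-well plates. Five semi-log concentrations from 0.01 to 100 μM. Formazan absorbance read at 570 nm, with 690 nm background subtracted. Run in triplicate. IC50 obtained by sigmoidal dose-response fitting. Cells are leukemia HL-60(TB) and normal lymphocytes (PCS-800-017).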
A general note: Tetrazolium assays rely on reduction of a dye to a coloured formazan, in cell work by metabolically active cells.

Data set [2] relates to HL-60. The data set is described as follows: Cell cycle arrest in human HL-60 cells assessed as decrease in accumulation of cells at S-phase at 2.32 uM measured after 24 hrs by propidium iodide staining based flow cytometry relative to control. Format: functional. Further details: scale not given: the % may be the effect or the level left. In general terms: In flow cytometry, cells or beads pass a laser one at a time.

Data set [3] concerns HL-60. The data set is described as follows: Cell cycle arrest in human HL-60 cells assessed as decrease in accumulation of cells at G2/M-phase at 2.32 uM measured after 24 hrs by propidium iodide staining based flow cytometry relative to control. It counts as functional. Further details: scale not given: the % may be the effect or the level left.
In data set [4] the test system is HL-60. The data set is described as follows: Cell cycle arrest in human HL-60 cells assessed as increase in accumulation of cells at G0/G1-phase at 2.32 uM measured after 24 hrs by propidium iodide staining based flow cytometry relative to control. Format: functional.
The subject of data set [5] is HL-60. In words: Cell cycle arrest in human HL-60 cells assessed as decrease in accumulation of cells at S-phase at 2.29 uM measured after 24 hrs by propidium iodide staining based flow cytometry relative to control. It counts as functional. Further details: scale not given: the % may be the effect or the level left.
In data set [6] the test system is HL-60. In words: Cell cycle arrest in human HL-60 cells assessed as decrease in accumulation of cells at G2/M-phase at 2.29 uM measured after 24 hrs by propidium iodide staining based flow cytometry relative to control. Format: functional. Further details: scale not given: the % may be the effect or the level left.
Data set [7] has as its system HL-60. In words: Cell cycle arrest in human HL-60 cells assessed as increase in accumulation of cells at G0/G1-phase at 2.29 uM measured after 24 hrs by propidium iodide staining based flow cytometry relative to control. Format: functional.

On to `CCOc1cc(/C=N/Nc2nc(-c3cccc([N+](=O)[O-])c3)cs2)ccc1O`, for which the GI50 (in general, the concentration that inhibits growth by half) with SR was found to be 3.07 µM. The TGI (commonly the concentration at which net growth stops) in the data set with SR is above 100 µM. Moreover, in the data set on SR (read-out: LC50 (the source's name)), the CC50 was above 100 µM. Further, in data set [1], the IC50 (in general, the concentration at which inhibition is half-maximal) at 24 h was 28.6 µM. The Activity came out at 2.5% with HL-60 [2] and 63.5% in the data set on HL-60 [3]. The “fold change (FC)” value in the data set on HL-60 [4] is reported as 1.28.
Take `O=[N+]([O-])c1cc(/C=N/Nc2nc(-c3ccc(Cl)cc3)cs2)ccc1Cl`: in data set [1], the IC50 at 24 h was 22.7 µM. In addition, the Activity in the data set on HL-60 [5] was found to be 7.3%; in the data set with HL-60 [6], 12.8%. Further, in the data set with HL-60 [7], the “fold change (FC)” value is reported as 1.13.
